Measured values from ChEMBL document CHEMBL3399923, “Design and synthesis of new bioisosteres of spirooxindoles (MI-63/219) as anti-breast cancer agents” (Bioorg Med Chem, 2015).
Calls of active or inactive are those of the source. The rule behind the calls is not given here.

Assays:
Vero = test: Cytotoxicity against African green monkey Vero cells after 48 hrs by MTT assay; format: cell-based; conditions: Chlorocebus sabaeus
Method in brief: (§1)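 MTT viability screen for cytotoxicity across the breast cancer and normal kidney epithelial lines; IC50 reported in µM.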

HEK293 = test: Cytotoxicity against human HEK293 cells after 48 hrs by MTT assay; format: cell-based; conditions: HEK293, 48 h; method in brief: as §1
MDA-MB-231 = test: Cytotoxicity against human MDA-MB-231 cells after 48 hrs by MTT assay; format: functional, cell-based; conditions: MDA-MB-231, 48 h; method in brief: as §1
MCF7 [1] = test: Cytotoxicity against human MCF7 cells after 48 hrs by MTT assay; format: functional, cell-based; conditions: MCF7, 48 h; method in brief: as §1
Homo sapiens [2] = species: Homo sapiens; test: Increase in p53 protein expression in human primary breast adenocarcinoma cells; format: functional
MCF7 [3] = test: Antitumor activity against human MCF7 cells xenografted in nude mouse assessed as reduction in tumor size at 20 mg/kg, po administered for 14 days relative to vehicle-treated control; format: functional; design: scale not given: the % may be the effect or the level left
Method in brief: (§2)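 MCF-7 xenograft tumors were induced in athymic nude mice and dosed at 20 mg/kg body weight/day for 14 days, alongside a vehicle-treated group. Tumor volume, average tumor size and body weight were tracked. Liver, lungs, spleen, uterus and kidney were examined histomorphologically against vehicle.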

MCF7 [4] = test: Increase in p53 […] in human MCF7 cells assessed as increase in p21 promoter activity after 18 hrs by luciferase reporter gene assay; format: functional, cell-based
MCF7 [5] = test: Increase in p53 protein expression in human MCF7 cells; format: functional, cell-based
MCF7 [6] = test: Increase in MDM2 mRNA expression in human MCF7 cells at 2.5 to 7.5 uM by RT-PCR analysis; format: functional, cell-based
Method in brief: (§3)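 p53 and MDM2 mRNA were measured by real-time quantitative PCR in vehicle- versus compound-treated MCF-7 or primary breast cancer cells. Data are the mean of three separate experiments with SEM, compared with control.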

MCF7 [7] = test: Cell cycle arrest at G1/S phase in human MCF7 cells assessed as reduction in cyclin D1 mRNA expression at 2.5 to 7.5 uM after 48 hrs by RT-PCR analysis; format: functional, cell-based
Method in brief: (§4)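 Real-time quantitative PCR of p21, cyclin D1, A1, B1 and E1 mRNA in treated MCF-7 cells. Mean with SEM, n = 3, compared with control.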

MCF7 [8] = test: Cell cycle arrest in human MCF7 cells assessed as accumulation at G1 phase at 7.5 uM after 48 hrs by propidium iodide staining-based flow cytometry (reference value: 60%); format: functional
Method in brief: (§5)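 Cells were exposed to 7.5µM, then stained with propidium iodide and analysed by flow cytometry for the percentage of cells in each cell-cycle phase. Mean with SEM is from three independent experiments, compared with control.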

Homo sapiens [9] = species: Homo sapiens; test: Increase in MDM2 protein expression in human primary breast adenocarcinoma cells; format: functional
Mus musculus [10] = test: Toxicity in nude mouse xenografted with human MCF7 cells assessed as change in liver at 20 mg/kg, po administered for 14 days by histomorphology relative to vehicle-treated control; format: organism-based; design: dose 20 mg/kg, route oral; conditions: in vivo, 336 h; method in brief: as §2
Mus musculus [11] = test: Toxicity in nude mouse xenografted with human MCF7 cells assessed as change in kidney at 20 mg/kg, po administered for 14 days by histomorphology relative to vehicle-treated control; format: organism-based; design: dose 20 mg/kg, route oral; conditions: in vivo, 336 h; method in brief: as §2
Homo sapiens [12] = species: Homo sapiens; test: Increase in p21 protein expression in human primary breast adenocarcinoma cells assessed as reduction in cyclin D1 expression at 2.5 to 7.5 uM by immunoblotting analysis; format: functional
Method in brief: (§6)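 Western blot of cell-cycle regulatory proteins (p21, cyclin D1, phospho-Rb) in MCF-7 or primary breast cancer cells. Densitometric quantitation is given as fold change versus control; mean with SEM, n = 3.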

Mus musculus [13] = test: Antitumor activity against human MCF7 cells xenografted in nude mouse assessed as reduction in phosphorylated Rb level at 20 mg/kg, po administered for 14 days by Western blotting analysis; format: functional, organism-based; design: dose 20 mg/kg
MCF7 [14] = test: Cell cycle arrest at G2/M phase in human MCF7 cells assessed as reduction in cyclin B1 mRNA expression at 2.5 to 7.5 uM after 48 hrs by RT-PCR analysis; format: functional, cell-based; method in brief: as §4
MCF7 [15] = test: Cell cycle arrest at G1/S phase in human MCF7 cells assessed as reduction in cyclin E1 mRNA expression at 2.5 to 7.5 uM after 48 hrs by RT-PCR analysis; format: functional, cell-based; method in brief: as §4
MCF7 [16] = test: Increase in p21 protein expression in human MCF7 cells assessed as reduction in Rb phosphorylation at 2.5 to 7.5 uM by immunoblotting analysis; format: functional, cell-based; method in brief: as §6
Mus musculus [17] = test: Toxicity in nude mouse xenografted with human MCF7 cells assessed as change in uterus at 20 mg/kg, po administered for 14 days by histomorphology relative to vehicle-treated control; format: organism-based; design: dose 20 mg/kg, route oral; conditions: in vivo, 336 h; method in brief: as §2
Mus musculus [18] = test: Antitumor activity against human MCF7 cells xenografted in nude mouse assessed as increase in p21 protein expression at 20 mg/kg, po administered for 14 days by Western blotting analysis; format: functional, organism-based; design: dose 20 mg/kg
MCF7 [19] = test: Cell cycle arrest at G1/S phase in human MCF7 cells assessed as reduction in cyclin A1 mRNA expression at 2.5 to 7.5 uM after 48 hrs by RT-PCR analysis; format: functional, cell-based; method in brief: as §4
Homo sapiens [20] = species: Homo sapiens; test: Increase in MDM2 mRNA expression in human primary breast adenocarcinoma cells at 2.5 to 7.5 uM by RT-PCR analysis; format: functional; method in brief: as §3
Mus musculus [21] = test: Toxicity in nude mouse xenografted with human MCF7 cells assessed as change in spleen at 20 mg/kg, po administered for 14 days by histomorphology relative to vehicle-treated control; format: organism-based; design: dose 20 mg/kg, route oral; conditions: in vivo, 336 h; method in brief: as §2
Homo sapiens [22] = species: Homo sapiens; test: Increase in p21 protein expression in human primary breast adenocarcinoma cells assessed as reduction in Rb phosphorylation at 2.5 to 7.5 uM by immunoblotting analysis; format: functional; method in brief: as §6
MCF7 [23] = test: Increase in p21 protein expression in human MCF7 cells at 7.5 uM by immunoblotting analysis relative to control; format: functional; method in brief: as §6
Mus musculus [24] = test: Toxicity in nude mouse xenografted with human MCF7 cells assessed as change in lungs at 20 mg/kg, po administered for 14 days by histomorphology relative to vehicle-treated control; format: organism-based; design: dose 20 mg/kg, route oral; conditions: in vivo, 336 h; method in brief: as §2
MCF7 [25] = test: Increase in p21 mRNA expression in human MCF7 cells at 5 to 7.5 uM by RT-PCR analysis; format: functional, cell-based; method in brief: as §4
[26] = Cell cycle arrest in human primary breast adenocarcinoma cells assessed as accumulation at G1 phase at 7.5 uM after 48 hrs by propidium iodide staining-based flow cytometry (reference value: 60%); format: functional; method in brief: as §5
[27] = Increase in p21 protein expression in human primary breast adenocarcinoma cells at 7.5 uM by immunoblotting analysis relative to control; format: functional; method in brief: as §6
MCF7 [28] = test: Increase in MDM2 protein expression in human MCF7 cells; format: functional, cell-based
Mus musculus [29] = test: Toxicity in nude mouse xenografted with human MCF7 cells assessed as change in body weight at 20 mg/kg, po administered for 14 days relative to vehicle-treated control; format: organism-based; design: dose 20 mg/kg, route oral; conditions: in vivo, 336 h; method in brief: as §2
Mus musculus [30] = test: Antitumor activity against human MCF7 cells xenografted in nude mouse assessed as reduction in cyclin D1 protein expression at 20 mg/kg, po administered for 14 days by Western blotting analysis; format: functional, organism-based; design: dose 20 mg/kg
MCF7 [31] = test: Increase in p21 protein expression in human MCF7 cells assessed as reduction in cyclin D1 expression at 2.5 to 7.5 uM by immunoblotting analysis; format: functional, cell-based; method in brief: as §6
MCF7 [32] = test: Antitumor activity against human MCF7 cells xenografted in nude mouse assessed as reduction in tumor volume at 20 mg/kg, po administered for 14 days relative to vehicle-treated control; format: functional; design: scale not given: the % may be the effect or the level left; method in brief: as §2
Homo sapiens [33] = species: Homo sapiens; test: Increase in p53 mRNA expression in human primary breast adenocarcinoma cells at 2.5 to 7.5 uM by RT-PCR analysis; format: functional; method in brief: as §3
MCF7 [34] = test: Increase in p53 mRNA expression in human MCF7 cells at 2.5 to 7.5 uM by RT-PCR analysis; format: functional, cell-based; method in brief: as §3

CN(C)CCCOc1ccc(C(=O)C2[C@H](c3ccccc3)[C@@H](c3ccccc3)NC23C(=O)Nc2ccccc23)cc1 (stereo not given in full)
IC50 (Vero): > 50 µM
IC50 (HEK293): > 50 µM
IC50 (MDA-MB-231): 9.2 µM
IC50 (MCF7 [1]): 9.6 µM

O=C(c1ccccc1)C1[C@H](c2ccc(O)cc2)[C@@H](c2ccccc2)NC12C(=O)Nc1ccccc12 (stereo not given in full)
IC50 (Vero): > 50 µM
IC50 (HEK293): > 50 µM
IC50 (MDA-MB-231): 37.3 µM
IC50 (MCF7 [1]): 36.3 µM

O=C(c1ccc(OCCN2CCCCC2)cc1)C1[C@H](c2ccccc2)[C@@H](c2ccccc2)NC12C(=O)Nc1ccccc12 (stereo not given in full)
IC50 (Vero): 32.4 µM
IC50 (HEK293): 30.8 µM
IC50 (MDA-MB-231): 28.2 µM
IC50 (MCF7 [1]): 13.9 µM

COc1ccc(C2=N[C@@H](c3ccc(Cl)cc3)[C@@H](c3ccc(Cl)cc3)N2C(=O)N2CCNC(=O)C2)c(OC(C)C)c1 [NUTLIN-3]
IC50 (Vero): > 50 µM
IC50 (HEK293): > 50 µM
IC50 (MDA-MB-231): 23.5 µM
IC50 (MCF7 [1]): 11.6 µM

CCN1C(=O)C2(N[C@H](c3ccccc3)[C@@H](c3ccccc3)C2C(=O)c2ccc(OCCN3CCOCC3)cc2)c2ccccc21 (stereo not given in full)
IC50 (Vero): > 50 µM
IC50 (HEK293): > 50 µM
IC50 (MDA-MB-231): > 50 µM
IC50 (MCF7 [1]): > 50 µM

CCN(CC)CCOc1ccc(C(=O)C2[C@H](c3ccccc3)[C@@H](c3ccccc3)NC23C(=O)Nc2ccccc23)cc1 (stereo not given in full)
IC50 (Vero): 20.6 µM
IC50 (HEK293): 23.2 µM
IC50 (MDA-MB-231): 14.5 µM
IC50 (MCF7 [1]): 13.4 µM

O=C(c1ccc(OCCN2CCCCC2)cc1)C1[C@H](c2ccccc2)[C@@H](c2ccccc2)NC12C(=O)Nc1ccc(Cl)cc12 (stereo not given in full)
Activity (Homo sapiens [2]): Active
Activity (MCF7 [3]): 66%
Activity (MCF7 [4]): Dose-dependent effect
Activity (MCF7 [5]): Active
Activity (MCF7 [6]): Active
Activity (MCF7 [7]): Active
Activity (MCF7 [8]): 90%
Activity (Homo sapiens [9]): Active
Activity (Mus musculus [10]): Non-toxic
Activity (Mus musculus [11]): Non-toxic
IC50 (Vero): > 50 µM
Activity (Homo sapiens [12]): Active
Activity (Mus musculus [13]): Active
IC50 (HEK293): > 50 µM
Activity (MCF7 [14]): inactive
Activity (MCF7 [15]): Active
Activity (MCF7 [16]): Active
Activity (Mus musculus [17]): Non-toxic
Activity (Mus musculus [18]): Active
Activity (MCF7 [19]): Active
Activity (Homo sapiens [20]): Active
Activity (Mus musculus [21]): Non-toxic
Activity (Homo sapiens [22]): Active
Ratio (MCF7 [23]): 2.5
Activity (Mus musculus [24]): Non-toxic
Activity (MCF7 [25]): Active
Activity [26]: 90%
Ratio [27]: 2.5
IC50 (MDA-MB-231): 3.7 µM
Activity (MCF7 [28]): Active
Activity (Mus musculus [29]): Non-toxic
Activity (Mus musculus [30]): Active
IC50 (MCF7 [1]): 6.5 µM
Activity (MCF7 [31]): Active
Activity (MCF7 [32]): 66%
Activity (Homo sapiens [33]): Active
Activity (MCF7 [34]): Active

O=C(c1ccc(OCCN2CCOCC2)cc1)C1[C@H](c2ccccc2)[C@@H](c2ccccc2)NC12C(=O)Nc1ccc(Cl)cc12 (stereo not given in full)
IC50 (Vero): 30.8 µM
IC50 (HEK293): 25.4 µM
IC50 (MDA-MB-231): 19.2 µM
IC50 (MCF7 [1]): 18 µM
